# Screening results deposited in PubChem by several laboratories.
# Only some compounds are listed: those with a hit (about 0.99% of all), similar ones and a draw of the others.
# GSK3 alpha inh: inhibitors of human GSK-3 alpha kinase. ADP-Glo luminescence, 60 min. 0.1% of 320,000 active. P49840. inhibition, % at 10 µM;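 active means more than half of replicates show inhibition above 20%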;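 further: GST-tagged GSK-3 alpha with peptide substrate and 25 µM ATP; 0% = DMSO neutral wells and 100% = GW8510 positive control wells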
# Target sequence (P49840 whole entry, looked up): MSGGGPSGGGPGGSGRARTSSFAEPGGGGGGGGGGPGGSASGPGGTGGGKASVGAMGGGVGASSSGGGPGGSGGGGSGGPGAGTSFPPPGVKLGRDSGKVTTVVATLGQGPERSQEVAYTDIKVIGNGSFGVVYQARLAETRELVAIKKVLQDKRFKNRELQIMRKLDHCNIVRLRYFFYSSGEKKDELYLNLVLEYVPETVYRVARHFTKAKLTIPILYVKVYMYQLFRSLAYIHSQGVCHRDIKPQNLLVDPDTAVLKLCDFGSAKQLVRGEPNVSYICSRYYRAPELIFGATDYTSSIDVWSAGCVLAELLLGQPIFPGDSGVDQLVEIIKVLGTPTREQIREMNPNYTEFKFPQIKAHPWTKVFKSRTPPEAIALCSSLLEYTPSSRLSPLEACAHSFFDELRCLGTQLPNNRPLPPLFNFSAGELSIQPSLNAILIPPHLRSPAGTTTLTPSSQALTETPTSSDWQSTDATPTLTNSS
# STK33 kinase inh: human STK33 kinase inhibition; purified STK33, MBP phosphorylation, ADP-Glo luminescence; inhibition, % at 10 µM; 0.073% of 320,000 active; AID 2661;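 active means inhibition at or above 25%, using the most active replicate where run in duplicate; inactive means inhibition below 25%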
# Rin1-Abl PPI inh: blocks binding of human Rin1 to Abl; AID 588664; inhibition, % at 7.35 µM; P00519+Q13671; 0.4% of 360,000 active; TR-FRET Rin1/Abl binding, biochemical; in the data active means inhibition above about 5%, passing the limit was not always enough
# Arrestin-AP2 inh: inhibitors of human beta-arrestin and AP2 interaction | FITC-arrestin peptide / GST-AP2 beads, flow cytometry; AP2 beta2 appendage carries R879A mutation | inhibition, % at 10 µM | 0.31% of 340,000 active | AID 504490;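 active means inhibition above a set limit, near 3 SD of compounds lacking own fluorescence, cut at about 54% in these data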;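 further: plate controls were DMSO wells for no effect and 5 µM unlabelled arrestin peptide for full effect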
#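 System: GST-AP2 R879A glutathione beads | Also added: FITC-arrestin peptide, 50 nM | Times: 12 min plus 1 h, RT | Signal: Bead flow cytometry, FITC channel | Buffer or medium: PBS with 0.05% Tween 20 and 0.1% BSA | Read-out basis: Percent drop in bead-associated FITC signal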
# GSK3B inh: human GSK3beta kinase inhibition; 0.038% of 300,000 active; activity score (negative = inhibition), % at 10 µM; GST-GSK3beta kinase, ADP-Glo luminescence, 60 min; hits give low values; AID 2097;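 active means more than half of replicate wells score below -50%, meaning over 50% inhibition versus plate controls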;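 further: 0% = median DMSO wells and -100% = median GW8510 positive control wells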
#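 Test system: GST-fused GSK3beta enzyme, cell-free | Quantity: 1.6 ng GST-GSK3beta enzyme per well | Reagent: 25 µM ATP with peptide substrate | Schedule: 60 min enzyme reaction, room temperature | Signal: Luminescent ADP-Glo measurement of ADP formed | Read-out basis: Score relative to plate controls | Control set: DMSO and 20 µM GW8510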
# DYRK1A inh: Dyrk1A (rat) kinase inhibition; 0.43% of 310,000 active; ADP-Glo luminescence, NFATc1 peptide; inhibition, % at 12.5 µM; in the data active means inhibition above about 50%;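 further: plate controls were vehicle with enzyme for no effect and no enzyme for full effect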
# Rin1 Abl conf: confirmation of inhibitors of human Rin1-Abl interaction | shares compounds with Rin1-Abl PPI inh | TR-FRET Rin1-Abl binding, purified proteins | inhibition, % at 7.35 µM | 49% of 1,300 active
# GFP quench: GFP fluorescence interference artifact; shares compounds with Rin1-Abl PPI inh; inhibitors/quenchers counterscreen; inhibition, % at 6.75 µM; 8.5% of 1,300 active;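 further: ABL1-eGFP fusion protein alone without its partner RIN1-SBP; 0% = protein with vehicle and 100% = wells lacking protein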
# Numbers without * were called inactive; . = no result given. Unless noted, no stated cut-off is given here; in the data, active means inhibition above about 6.5%; inactive means the rest.
SMILES,GSK3 alpha inh,STK33 kinase inh,Rin1-Abl PPI inh,Arrestin-AP2 inh,GSK3B inh,DYRK1A inh,Rin1 Abl conf,GFP quench
CCCC1=Nc2cc(C(=O)N3CCN(c4ccccn4)CC3)ccc2Sc2ccc(C)cc21,-2.2,-1.0,3.1,22.4,-0.2,1.0,.,.
CC(=O)N/C(=N\c1nc(C)cc(C)n1)Nc1ccc2ccccc2c1,-2.2,0.2,-1.2,-4.7,5.6,-3.0,.,.
CC(=O)Nc1ccc(-c2ccnc3c2CC(C(=O)NCc2ccccc2)O3)cc1 (configuration not stated),.,.,-3.6,.,.,.,.,.
NS(=O)(=O)c1ccc(N=Nc2c[nH]c(=O)c(O)c2)cc1,3.3,6.8,17.6*,19.2,2.0,13.2,13.8*,23.7*
CCN(C(=O)Cn1cnc2c1c(=O)n(C)c(=O)n2C)C1CCS(=O)(=O)C1 (configuration not stated),-3.5,-0.3,2.0,3.8,.,.,.,.
CSc1ccc(Cl)c(C(=O)Nc2cc(S(=O)(=O)N3CCOCC3)ccc2N2CCOCC2)c1,-4.2,0.1,5.9,5.5,.,.,.,.
COCc1ccc(C(=O)N(C)C2CCCN(Cc3ccccc3F)C2)o1 (configuration not stated),9.5,2.8,1.8,20.7,-4.8,-1.0,.,.
CC(=O)OCC(=O)C12OC(C)(C)OC1CC1C3CC=C4CC(O)CCC4(C)C3CCC12C (configuration not stated),.,.,11.5*,9.7,.,.,0.3,0.3
O=C(C(Cl)Cl)N1CCN(Cc2ccc3c(c2)OCO3)CC1,0.9,-1.8,6.9*,1.4,-0.7,2.1,3.0,2.0
C#CCOC(=O)CCCC(=O)NCCCCCCCC,-2.7,-0.5,6.6*,12.9,3.1,-1.3,-0.2,0.0
O=C(Cc1csc(N2CCOCC2)n1)N/N=C/c1ccc(O)c(O)c1O,.,.,29.6*,13.3,0.3,.,27.9*,9.0*
N#CC1(NC(=O)COc2cccnc2[N+](=O)[O-])CCCCC1,-1.0,0.3,3.9,-7.8,.,5.6,.,.
Cc1ccc(N=C2NC(=O)C(CC(=O)NCc3ccccc3)S2)cc1C (configuration not stated),1.5,-0.8,8.9*,-1.0,-0.2,-7.6,0.1,1.0
CC[C@]12c3[nH]c4ccc(OC)cc4c3CCN1C(=O)C(CC(=O)NCCc1ccccn1)C[C@@H]2C(=O)N1CCN(C(=O)c2ccco2)CC1 (some centres not stated),.,.,16.0*,11.4,.,-3.7,6.0,2.2
Cc1noc(C)c1NC(=O)Nc1cccc2c1O[C@H](CN(C)S(=O)(=O)c1cn(C)cn1)[C@@H](C)CN([C@H](C)CO)C2=O,-0.9,-1.5,-2.7,1.5,.,.,.,.
O=C(O)CCCCCCCCCCC1CCC(O)C1O (configuration not stated),.,.,-0.1,-19.4,.,-1.3,.,.
CN(CC(=O)Nc1ccccn1)S(=O)(=O)c1ccc(Cl)cc1,1.4,-0.4,35.8*,27.6,2.9,18.5,-3.1,-1.5
CN(C)S(=O)(=O)c1ccc(NC(=O)COc2ncnc3c2cnn3-c2ccccc2)cc1,0.1,-0.5,6.8*,24.6,0.4,0.8,5.0,2.5
CC(=O)c1ccc(N(C(=O)c2csnn2)C(C(=O)NC2CCCC2)c2ccccc2)cc1 (configuration not stated),-0.3,-1.1,10.6*,21.7,2.0,-2.9,1.6,-0.3
CN1CCN(c2ccc(CNC(=O)C3Cc4c(-c5ccc(Cl)cc5)ccnc4O3)cc2)CC1 (configuration not stated),.,.,15.2*,.,.,.,9.5*,1.0
COc1cc(NC(=O)Nc2nc(C(N)CCc3ccccc3)cs2)cc(OC)c1OC (configuration not stated),.,.,2.0,.,.,.,.,.
Cc1cc(C(=O)N/N=C/c2ccc(O)c(O)c2O)c(C)n1-c1ccccc1,.,.,20.1*,31.0,-5.2,.,10.8*,7.8*
CC1CC1C(=O)N1CCN(S(=O)(=O)c2cc(C(F)(F)F)cc(C(F)(F)F)c2)CC1 (configuration not stated),2.8,0.3,2.7,-5.9,.,.,.,.
COC(CSc1nc(N)c2c3c(sc2n1)CN(C)CC3)OC,11.9,2.3,-1.7,9.0,-15.1,28.5,.,.
COc1ccc(Cl)cc1NC(=O)Nc1cnccn1,-0.6,-0.1,3.3,-2.4,1.3,0.0,.,.
O=C(CCN1CCN(c2ccccc2)CC1)N/N=C/c1ccc(O)c(O)c1O,.,.,18.7*,21.9,-2.0,10.6,50.6*,13.2*
CC[C@]12c3[nH]c4ccc(OC)cc4c3CCN1C(=O)C(CC(=O)NC/C=C(\C)CCC=C(C)C)C[C@@H]2C(=O)N1CCN(C(=O)c2ccco2)CC1 (some centres not stated),.,.,11.3*,12.9,.,-2.9,5.1,0.9
